Source: ChEMBL document CHEMBL1130225, “Synthesis of a series of potent and orally bioavailable thrombin inhibitors that utilize 3,3-disubstituted propionic acid derivatives in the P3 position” (J Med Chem, 1997)
Where “and” joins values, the source holds several entries; their conditions need not be identical. Identical values can stand only once. One block for each molecule: values may come before it.

How the values were obtained:
[1] = Half-life period after, peroral injection of 5 mg/kg in dogs; assay type: ADME, organism-based, Canis lupus familiaris; set-up: dose 5 mg/kg, route oral; details: dog, in vivo, po
[2] = Oral bioavailability (5 mg/kg, oral) was determined in dogs; assay type: ADME, organism-based, Canis lupus familiaris; details: dog, in vivo
How it was run: (§1)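 Dogs were given a single oral dose of 5 mg/kg as a suspension in 1% methocel. Oral bioavailability (F, %) was then determined.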

[3] = Oral bioavailability in rat (dose 10 mg/kg p.o.); assay type: ADME, organism-based; details: in vivo
How it was run: (§2)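 Rats were given a single oral dose of 10 mg/kg as a suspension in 1% methocel. Oral bioavailability (F, %) was then determined.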

Plasma kallikrein = Plasma kallikrein (Homo sapiens, UniProt P03952); assay: Inhibitory activity against serine protease plasma kallikrein
How it was run: (§3)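 Inhibition constants (Ki) for each serine protease are the average of at least two determinations, with assay variation of ±10%.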

[4] = Oral bioavailability in rat after peroral injection of 10 mg/kg of compound; assay type: ADME, organism-based; details: in vivo; how it was run: as §2
[5] = Area under curve was evaluated after intravenous injection of 1 mg/kg of compound in dogs; assay type: ADME, organism-based, Canis lupus familiaris; set-up: dose 1 mg/kg, route intravenous; details: dog, in vivo
[6] = Partition coefficient (logP); assay type: physicochemical; details: octanol/water
Plasminogen = Plasminogen (Homo sapiens, UniProt P00747); assay: Inhibitory activity against serine protease plasmin
[7] = Clearance from rat plasma after intravenous injection of 1 mg/kg of compound; assay type: ADME, organism-based; set-up: dose 1 mg/kg, route intravenous
Coagulation factor X = Coagulation factor X (Homo sapiens, UniProt P00742); assay: Inhibitory activity against serine protease Coagulation factor X; how it was run: as §3
[8] = Clearance from dog plasma after intravenous injection of 1 mg/kg of compound; assay type: ADME, organism-based, Canis lupus familiaris; set-up: dose 1 mg/kg, route intravenous
[9] = Oral bioavailability in dog after peroral injection of 5 mg/kg of compound; assay type: ADME, organism-based, Canis lupus familiaris; details: in vivo; how it was run: as §1
Rattus norvegicus [10] = species on record: Rattus norvegicus; assay: concentration of compound in rat required to double the activated thromboplastin time; assay type: functional
Prothrombin = Prothrombin (Homo sapiens, UniProt P00734); assay: Inhibition of Thrombin
[11] = Area under curve was evaluated after intravenous injection of 1 mg/kg of compound in rats; assay type: ADME, organism-based; set-up: dose 1 mg/kg, route intravenous; details: rat, in vivo
Homo sapiens = species on record: Homo sapiens; assay: concentration of compound in human required to double the activated thromboplastin time; assay type: functional
Rattus norvegicus [12] = species on record: Rattus norvegicus; assay: Antithrombotic activity was assessed from the associated plasma protein binding in rat, determined in a thrombin chromogenic assay; assay type: functional
[13] = Antithrombotic activity was assessed from the associated plasma protein binding in Human, determined in a thrombin chromogenic assay; assay type: functional
[14] = Half-life period after, intravenous injection of 1 mg/kg in rats; assay type: ADME, organism-based; set-up: dose 1 mg/kg, route intravenous; details: rat, in vivo
[15] = target: Tissue-type plasminogen activator (Homo sapiens, UniProt P00750); assay: Inhibitory activity against serine protease TPA; how it was run: as §3
[16] = Half-life period after, intravenous injection of 1 mg/kg in dogs; assay type: ADME, organism-based, Canis lupus familiaris; set-up: dose 1 mg/kg, route intravenous; details: dog, in vivo
Rattus norvegicus [17] = species on record: Rattus norvegicus; assay: Final concentration in rat plasma; assay type: functional, organism-based
How it was run: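 Rats received an iv infusion at 10 µg/kg/min in saline for 120 min before a FeCl3 vascular insult. Plasma inhibitor level was measured at the end of the experiment.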

Serine protease 1 = Serine protease 1 (Homo sapiens, UniProt P07477); assay: In vitro inhibition of human trypsin.; how it was run: as §3
[18] = Oral bioavailability in rat (dose 10 mg/kg); assay type: ADME, organism-based; details: in vivo; how it was run: as §2
Rattus norvegicus [19] = species on record: Rattus norvegicus; assay: concentration of compound in rat plasma required to double the activated thromboplastin time; assay type: functional
[20] = concentration of compound in human plasma required to double the activated thromboplastin time; assay type: functional
[21] = Concentration of inhibitor in human plasma required to double the activated thromboplastin time; assay type: functional
Rattus norvegicus [22] = species on record: Rattus norvegicus; assay: Concentration of inhibitor in rat plasma required to double the activated thromboplastin time; assay type: functional
Rattus norvegicus [23] = species on record: Rattus norvegicus; assay: Antithrombotic activity was assessed from the associated plasma protein binding in Rats, determined in a thrombin chromogenic assay; assay type: functional
[24] = Oral bioavailability (5 mg/kg) was determined in dogs; assay type: ADME, organism-based, Canis lupus familiaris; details: dog, in vivo; how it was run: as §1

Sequence of Plasma kallikrein (P03952 20-390 limits assumed): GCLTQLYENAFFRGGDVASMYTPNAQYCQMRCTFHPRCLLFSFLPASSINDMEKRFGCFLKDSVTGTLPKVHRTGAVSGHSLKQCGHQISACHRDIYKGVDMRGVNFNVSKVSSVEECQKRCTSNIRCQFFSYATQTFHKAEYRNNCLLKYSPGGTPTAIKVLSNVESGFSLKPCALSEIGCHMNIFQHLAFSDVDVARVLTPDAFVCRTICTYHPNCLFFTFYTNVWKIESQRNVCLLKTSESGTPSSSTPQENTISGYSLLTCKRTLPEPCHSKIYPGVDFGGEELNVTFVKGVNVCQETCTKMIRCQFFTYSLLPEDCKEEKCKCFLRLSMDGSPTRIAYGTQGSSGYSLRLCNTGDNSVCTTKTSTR
Sequence of Plasma kallikrein (P03952 391-638 limits assumed): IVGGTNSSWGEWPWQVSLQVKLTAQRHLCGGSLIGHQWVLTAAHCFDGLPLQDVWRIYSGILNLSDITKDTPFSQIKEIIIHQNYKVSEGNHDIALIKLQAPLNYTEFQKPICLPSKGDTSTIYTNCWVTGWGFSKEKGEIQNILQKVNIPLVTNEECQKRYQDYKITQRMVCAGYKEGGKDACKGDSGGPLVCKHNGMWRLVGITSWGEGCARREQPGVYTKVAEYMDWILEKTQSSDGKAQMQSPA
Sequence of Coagulation factor X (P00742 41-179 limits assumed): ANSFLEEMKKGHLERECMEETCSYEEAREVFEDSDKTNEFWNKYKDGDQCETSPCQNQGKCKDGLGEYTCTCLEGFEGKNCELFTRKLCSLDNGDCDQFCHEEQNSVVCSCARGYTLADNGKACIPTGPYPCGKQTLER
Sequence of Coagulation factor X (P00742 235-488 limits assumed): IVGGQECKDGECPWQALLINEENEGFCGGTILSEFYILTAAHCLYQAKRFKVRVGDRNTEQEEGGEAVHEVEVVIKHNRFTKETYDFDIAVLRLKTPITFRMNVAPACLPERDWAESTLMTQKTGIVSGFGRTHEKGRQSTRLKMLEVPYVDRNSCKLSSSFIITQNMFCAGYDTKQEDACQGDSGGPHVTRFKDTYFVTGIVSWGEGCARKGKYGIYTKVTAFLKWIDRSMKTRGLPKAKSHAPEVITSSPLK
Sequence of Serine protease 1 (P07477 whole entry): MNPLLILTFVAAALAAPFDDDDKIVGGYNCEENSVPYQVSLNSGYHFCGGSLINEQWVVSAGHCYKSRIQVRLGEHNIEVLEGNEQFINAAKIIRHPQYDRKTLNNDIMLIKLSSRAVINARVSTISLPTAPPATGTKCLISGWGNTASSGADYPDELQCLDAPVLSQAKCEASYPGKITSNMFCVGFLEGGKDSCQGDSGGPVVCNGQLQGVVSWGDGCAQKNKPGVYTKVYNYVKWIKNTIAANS
Sequence of Plasminogen (P00747 97-580 limits assumed): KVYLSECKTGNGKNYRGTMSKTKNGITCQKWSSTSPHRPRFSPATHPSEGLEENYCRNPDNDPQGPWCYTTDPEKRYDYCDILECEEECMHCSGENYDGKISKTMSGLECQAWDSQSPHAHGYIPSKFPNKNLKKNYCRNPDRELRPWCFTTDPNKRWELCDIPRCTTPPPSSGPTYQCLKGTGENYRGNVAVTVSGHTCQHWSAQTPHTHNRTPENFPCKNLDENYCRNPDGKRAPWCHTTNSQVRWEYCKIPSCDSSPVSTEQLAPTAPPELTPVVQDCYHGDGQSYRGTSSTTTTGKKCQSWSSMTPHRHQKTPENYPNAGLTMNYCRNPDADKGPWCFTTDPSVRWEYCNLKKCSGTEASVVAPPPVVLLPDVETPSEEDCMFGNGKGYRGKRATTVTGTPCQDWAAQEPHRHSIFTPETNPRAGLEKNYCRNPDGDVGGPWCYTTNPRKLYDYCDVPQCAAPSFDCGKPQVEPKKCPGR
Sequence of Plasminogen (P00747 581-810 limits assumed): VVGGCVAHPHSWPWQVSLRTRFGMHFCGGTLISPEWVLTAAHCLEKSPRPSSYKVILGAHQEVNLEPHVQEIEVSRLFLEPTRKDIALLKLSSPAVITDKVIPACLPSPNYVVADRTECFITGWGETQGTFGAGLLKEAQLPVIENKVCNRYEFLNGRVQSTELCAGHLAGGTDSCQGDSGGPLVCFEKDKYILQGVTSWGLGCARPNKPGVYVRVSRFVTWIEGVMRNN
Sequence of Tissue-type plasminogen activator (P00750 whole entry): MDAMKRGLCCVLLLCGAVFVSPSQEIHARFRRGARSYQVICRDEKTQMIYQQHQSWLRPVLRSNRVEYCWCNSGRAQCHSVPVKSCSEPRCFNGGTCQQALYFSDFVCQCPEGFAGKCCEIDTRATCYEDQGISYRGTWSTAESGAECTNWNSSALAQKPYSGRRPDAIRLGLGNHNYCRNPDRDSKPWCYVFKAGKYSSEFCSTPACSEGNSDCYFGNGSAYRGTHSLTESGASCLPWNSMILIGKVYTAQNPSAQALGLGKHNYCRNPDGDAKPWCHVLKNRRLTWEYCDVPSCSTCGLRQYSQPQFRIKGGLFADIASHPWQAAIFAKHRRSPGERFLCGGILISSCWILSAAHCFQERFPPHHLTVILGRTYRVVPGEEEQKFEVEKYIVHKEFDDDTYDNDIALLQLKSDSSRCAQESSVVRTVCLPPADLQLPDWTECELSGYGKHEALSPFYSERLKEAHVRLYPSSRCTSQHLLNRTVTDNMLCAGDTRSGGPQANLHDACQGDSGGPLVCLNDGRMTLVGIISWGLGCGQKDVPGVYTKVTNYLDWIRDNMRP

SMILES: NC1CCC(CNC(=O)[C@@H]2CCCN2C(=O)CC(c2ccccc2)c2ccccc2)CC1.O=C(O)C(F)(F)F (some centres not stated)
half-life [1]: 2.6 h | bioavailability [2]: 58% | bioavailability [3]: 10% | Ki (Plasma kallikrein): > 1000 µM | bioavailability [4]: 10% | AUC [5]: 3.81 µM·h | logP [6]: 0.37 | Ki (Plasminogen): 744 µM | clearance [7]: 23.2 mL/min/kg | Ki (Coagulation factor X): 980 µM | clearance [8]: 10.2 mL/min/kg | bioavailability [9]: 58% | 2x APTT (Rattus norvegicus [10]): 0.65 µM | Ki (Prothrombin): 0.002 µM | AUC [11]: 1.7 µM·h | 2x APTT (Homo sapiens): 0.67 µM | Activity (Rattus norvegicus [12]): 7% | Activity [13]: 7% | half-life [14]: 4.47 h | Ki [15]: > 1000 µM | half-life [16]: 2.92 h | Concentration (Rattus norvegicus [17]): 1600 nM | Ki (Serine protease 1): 0.353 µM and 0.35 µM

SMILES: NC1CCC(CNC(=O)[C@@H]2CCCN2C(=O)CC2c3ccccc3CCc3ccccc32)CC1.O=C(O)C(F)(F)F (some centres not stated)
bioavailability [18]: 12% | Ki (Prothrombin): 0.017 µM

Ki (Prothrombin): 0.016 µM | Ki (Serine protease 1): 17 µM
SMILES: CC(CC(=O)N1CCC[C@H]1C(=O)NCC1CCC(N)CC1)(c1ccccc1)c1ccccc1 (some centres not stated)

bioavailability [3]: 56% | Ki (Plasma kallikrein): 170 µM | logP [6]: 1.96 | Ki (Plasminogen): 176 µM | Ki (Coagulation factor X): 220 µM | Ki (Prothrombin): 0.014 µM | Ki [15]: 84 µM | Ki (Serine protease 1): 2.5 µM
SMILES: Cl.NC1CCC(CNC(=O)[C@@H]2CCCN2C(=O)CC(C2CCCCC2)C2CCCCC2)CC1 (some centres not stated)
2x APTT (Rattus norvegicus [19]): 7.2 µM | 2x APTT [20]: 7.1 µM | Activity (Rattus norvegicus [12]): 6% | Activity [13]: 1% | Concentration (Rattus norvegicus [17]): 658 nM

SMILES: Cl.NC1CCC(CNC(=O)[C@@H]2CCCN2C(=O)CC2c3ccccc3C=Cc3ccccc32)CC1 (some centres not stated)
Ki (Plasma kallikrein): 775 µM | bioavailability [18]: 51% | logP [6]: 0.27 | Ki (Plasminogen): 414 µM | Ki (Coagulation factor X): > 1000 µM | Ki (Prothrombin): 0.003 µM | Ki [15]: 268 µM | Ki (Serine protease 1): 1.6 µM

SMILES: CC1CNc2c(cccc2S(=O)(=O)N[C@@H](CCCNC(=N)N)C(=O)N2CCC(C)C[C@@H]2C(=O)O)C1 (single isomer, unassigned) [ARGATROBAN]
2x APTT [21]: 0.28 µM

SMILES: NC1CCC(CNC(=O)[C@@H]2CCCN2C(=O)CC(c2ccccc2)c2ccccn2)CC1 (single isomer, unassigned; diastereomer 1)
Ki (Plasma kallikrein): 767 µM | Ki (Plasminogen): > 1000 µM | Ki (Coagulation factor X): 370 µM | Ki (Prothrombin): 0.0018 µM | Ki [15]: > 1000 µM | Ki (Serine protease 1): 0.89 µM

SMILES: NC1CCC(CNC(=O)[C@@H]2CCCN2C(=O)CC(c2ccccc2)c2cccnc2)CC1 (single isomer, unassigned; diastereomer 1)
Ki (Prothrombin): 0.01 µM | Ki (Serine protease 1): 2.8 µM

SMILES: NC1CCC(CNC(=O)[C@@H]2CCCN2C(=O)CC(c2ccccc2)C2CCCCC2)CC1 (single isomer, unassigned; diastereomer 1)
Ki (Prothrombin): 0.008 µM | Ki (Serine protease 1): 1.7 µM

SMILES: NC1CCC(CNC(=O)[C@@H]2CCCN2C(=O)CC(c2ccccc2)c2ccncc2)CC1 (single isomer, unassigned; diastereomer 1)
Ki (Prothrombin): 0.029 µM | Ki (Serine protease 1): 19 µM

SMILES: NC1CCC(CNC(=O)[C@@H]2CCCN2C(=O)CC(c2cccnc2)c2ccc3c(c2)OCO3)CC1.O=C(O)C(F)(F)F (single isomer, unassigned; diastereomer 2)
Ki (Plasma kallikrein): 1000 µM | bioavailability [18]: < 5% | logP [6]: -1.62 | Ki (Plasminogen): 572 µM | Ki (Coagulation factor X): 1000 µM | 2x APTT (Rattus norvegicus [22]): 0.38 µM | Ki (Prothrombin): 0.00028 µM | 2x APTT [20]: 0.3 µM | Ki [15]: > 500 µM | Ki (Serine protease 1): 2.6 µM

SMILES: NC1CCC(CNC(=O)[C@@H]2CCCN2C(=O)CC(c2ccccc2)c2ccccn2)CC1 (single isomer, unassigned; diastereomer 2)
Ki (Prothrombin): 0.012 µM | Ki (Serine protease 1): 5 µM

SMILES: NC1CCC(CNC(=O)[C@@H]2CCCN2C(=O)CC(c2ccccc2)c2cccnc2)CC1.O=C(O)C(F)(F)F (single isomer, unassigned; diastereomer 2)
Ki (Plasma kallikrein): 476 µM | logP [6]: -0.64 | Ki (Plasminogen): > 1000 µM | Activity (Rattus norvegicus [23]): 56% | Ki (Coagulation factor X): > 1000 µM | 2x APTT (Rattus norvegicus [22]): 0.59 µM | Ki (Prothrombin): 0.0022 µM | bioavailability [24]: 8% | 2x APTT [20]: 0.47 µM | Activity [13]: 35% | Ki [15]: 746 µM | Ki (Serine protease 1): 2.2 µM

SMILES: NC1CCC(CNC(=O)[C@@H]2CCCN2C(=O)CC(c2ccccc2)C2CCCCC2)CC1 (single isomer, unassigned; diastereomer 2)
Ki (Prothrombin): 0.004 µM | Ki (Serine protease 1): 0.3 µM

SMILES: NC1CCC(CNC(=O)[C@@H]2CCCN2C(=O)CC(c2ccccc2)c2ccncc2)CC1 (single isomer, unassigned; diastereomer 2)
Ki (Plasma kallikrein): > 1000 µM | Ki (Plasminogen): 744 µM | Ki (Coagulation factor X): 400 µM | Ki (Prothrombin): 0.0034 µM | Ki [15]: 436 µM | Ki (Serine protease 1): 2.2 µM

SMILES: NC1CCC(CNC(=O)[C@@H]2CCCN2C(=O)CC(c2ccccc2)c2cccnc2)CC1 (single isomer, unassigned; diastereomer 2)
Concentration (Rattus norvegicus [17]): 2890 nM

SMILES: NC1CCC(CNC(=O)[C@@H]2CCCN2C(=O)CC(c2cccnc2)c2ccc3c(c2)OCO3)CC1 (single isomer, unassigned; diastereomer 2)
Concentration (Rattus norvegicus [17]): 4000 nM

SMILES: NC1CCC(CNC(=O)[C@@H]2CCCN2C(=O)CC(c2cccnc2)c2ccc3c(c2)OCO3)CC1 (stereo in doubt)
Ki (Prothrombin): 0.0047 µM | Ki (Serine protease 1): 1.9 µM
